# Experimental data gathered from unrelated publications.
# Each line is one published result; the experiments were not run side by side.
# Read-out: cell growth or viability
Structure (SMILES),cell line,test,setting,IC50
CC(C)N=c1cc2n(-c3ccc(Cl)cc3)c3ccccc3nc-2cc1Nc1ccc(Cl)cc1,Caco-2,MTT,24 h,23.3 µg/mL
NS(=O)(=O)c1ccc(-n2nc(C(=O)NN3C(=O)c4ccccc4C3=O)cc2-c2ccccc2)cc1,HT-29,fluorescence,48 h,48.3 µM
O=C(NO)c1ccc(N2CCN(Cc3cnc4ccccc4c3)CC2)cc1,LLC-PK1,,48 h,> 69.1 µM
O=c1c2cc(Cl)ccc2nc(-c2ccccc2)n1N=Cc1ccc(Br)cc1O,LLC-PK1,MTT,72 h,34.8 µM
NS(=O)(=O)c1ccc(-n2nc(C(=O)NN3C(=O)CCC3=O)cc2-c2ccccc2)cc1,HT-29,fluorescence,48 h,31.4 µM
COc1cccc2c1C(=O)c1c(O)c3c(c(O)c1C2=O)C[C@@](O)(C(=O)CO)C[C@@H]3O[C@H]1C[C@H](N)[C@H](O)[C@H](C)O1,SU-DHL-4,,96 h,0.00506 µM
NS(=O)(=O)c1ccc(-n2nc(C(=O)NN=Cc3ccc(O)cc3)cc2-c2ccccc2)cc1,HT-29,fluorescence,48 h,19.7 µM
Cc1nn(-c2ccc(S(=O)(=O)N3CCN(C)CC3)cc2)c2nn3nnnc3nc12,HT-29,MTT,,0.08 µM
O=C(NO)c1ccc(N2CCN(Cc3c[nH]c4ccccc34)CC2)cc1,LLC-PK1,,48 h,13.3 µM
C=CC(=O)N1CCC[C@@H](n2nc(-c3ccc(Oc4ccccc4)cc3)c3c(N)ncnc32)C1,SU-DHL-4,resazurin,72 h,0.454 µM
O=c1c2cc(Cl)ccc2nc(-c2ccccc2)n1N=Cc1ccc([N+](=O)[O-])cc1,LLC-PK1,MTT,72 h,115 µM
CC(=O)OC[C@H]1O[C@@H]([S-])[C@H](OC(C)=O)[C@@H](OC(C)=O)[C@@H]1OC(C)=O.CCP(CC)CC.[Au+],IMR-90,MTT,48 h,5.27 µM
O=c1c2cc(Cl)ccc2nc(-c2ccccc2)n1N=Cc1ccccc1,LLC-PK1,MTT,72 h,303 µM
CC(=O)O[C@@H]1CC[C@@]2(C)[C@@H](CC[C@]3(C)[C@@H]2C(=O)C=C2[C@@H]4[C@@H](C)[C@H](C)CC[C@]4(C)CC[C@]23C)[C@@]1(C)C(=O)O,Caco-2,MTT,6 h,1.61 µM
O=c1c2cc(Cl)ccc2nc(-c2ccccc2)n1N=Cc1cccc([N+](=O)[O-])c1,LLC-PK1,MTT,72 h,149 µM
NS(=O)(=O)c1ccc(-n2nc(-c3nnc(CCl)o3)cc2-c2ccccc2)cc1,HT-29,fluorescence,48 h,29.5 µM
CCOc1ccc(C=Nn2c(-c3ccccc3)nc3ccc(Cl)cc3c2=O)cc1,LLC-PK1,MTT,72 h,136 µM
O=C(NO)c1ccc(NCc2cnc3ccccc3c2)cc1,LLC-PK1,,48 h,9.38 µM
CC(=NNC(=O)c1cc(-c2ccccc2)n(-c2ccc(S(N)(=O)=O)cc2)n1)c1ccc(C)cc1,HT-29,fluorescence,48 h,21.8 µM
O=c1c2cc(Cl)ccc2nc(-c2ccccc2)n1N=Cc1ccccc1Cl,LLC-PK1,MTT,72 h,351 µM
